Consider 16 compounds from PubChem BioAssay.

A number with no mark means an inactive call. Records with an inconclusive call do not appear. Activity calls are given as the source filed them.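 How the source made its calls, unless noted: active means cell viability at or below a set limit in both duplicate runs, the limit being the all-compound median minus 4 SD (cut at about 23% in these data, passing the limit was not always enough); inconclusive means no clear call, values can overlap the other calls; inactive means the rest.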

Test [1] in a line: OD615 S. cerevisiae growth inhibition, permissive medium, pilot counter-assay, permissive growth control for S. cerevisiae lifespan shortening project (AID 705;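 active means growth inhibition above 25% in both replicates, a cutoff set 3 SD above the mean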). To be noted: OD615, 24 h, at 10 µM, stronger effect = higher value. An outline of the steps: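 Test system: Saccharomyces cerevisiae strain carrying genetically modified DeaD replicative-lifespan system; buffer or medium: SC raffinose/galactose permissive medium; dosing: one dose 10 µM, DMSO 0.25% final; times: 24 h exposure, 30 °C; measured by: OD at 615 nm; read-out basis: growth inhibition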

A short description of test [2]: Restrictive medium S. cerevisiae growth inhibition, OD615, pilot screen of yeast lifespan reduction project, restrictive growth control (AID 706;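 active means growth inhibition above a set limit, 3 SD over mean compound inhibition, in both replicates, cut at about 43% in these data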;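 further: modified DeaD lifespan yeast strain shifted to restrictive glucose medium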). The note with it: OD615, 48 h, at 10 µM, stronger effect = higher value. An outline of the steps: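 material = engineered S. cerevisiae DeaD strain | buffer or medium = glucose-based CSMM-D restrictive medium | dosing = one concentration, 10 µM final, 0.25% DMSO | schedule = 4 h pre-growth plus 48 h compound exposure, 30 °C | detection = OD615 absorbance reading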

Test [3] can be described thus: viability gain of MRP-1-high H69AR cells under doxorubicin, pilot screen, MRP-1 activator project, CellTiter-Glo, duplicate (AID 807;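 active means viability increase at or above a cutoff of the median across tested compounds plus 3 SD, cut at about 8.5% in these data, passing the limit was not always enough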;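 further: compound pretreatment 18-22 h then 72 h combined with doxorubicin; 0% = doxorubicin alone and 100% = vehicle without doxorubicin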). The note with it: H69AR viability with doxorubicin, CellTiter-Glo luminescence; at 10 µM; stronger effect = higher value. (Cellular ATP, detected with luciferase, serves as a proxy for viable cell number.)
The nature of test [4]: growth suppression of beta-catenin knockout HCT116, pilot screen, human colon tumor cells (AID 823).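 Further: 0% = wells killed by 20 µM Hyamine and 100% = untreated DMSO cell wells.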 To be noted: CellTiter-Glo, 60 h, at 10 µM, stronger effect = lower value.
Test [5] can be described thus: growth suppression of PTEN-deleted HCT116, pilot screen, cell-based, HCT116 clonal line, CellTiter-Glo (AID 824;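 active means viability at or below 27.92% in each of two runs, the all-compound median minus 4 SD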;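 further: 0% = 20 µM Hyamine control and 100% = vehicle cell control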). To be noted: 60 h, at 10 µM, stronger effect = lower value.
Test [6] can be described thus: inhibitors of the yeast RAM network, pilot screen, dse1pr::URA3 reporter, 5-FOA selection (AID 869;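 active means inhibition over a set limit, the all-compound mean plus 3 SD, in both replicate runs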;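 further: 0% = DMSO wells with no growth and 100% = 10 µM 1-NA-PP1 with full growth; RAM network block rescues cells from 5-FOA so hits raise OD615 growth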). To be noted: S. cerevisiae dse1pr::URA3 5-FOA growth, OD615, 2 d; at 10 µM; stronger effect = higher value; strain carries analog-sensitive mutant Cbk1 kinase.
Test [7] is described as follows: RAM signaling pathway blockade in yeast – S. cerevisiae, Pdr1DBD-CYC8 efflux-inhibited sensitized strain, primary screen (AID 1298;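 active means RAM network inhibition above 8.4% in each of two replicates, 3 SD over the compound average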;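 further: 0% = DMSO untreated cells without growth and 100% = 10 µM 1-NA-PP1 full growth; higher means more yeast growth rescued from 5-FOA killing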). The note with it: S. cerevisiae cbk1-as DSE1-URA3 strain, 5-FOA growth OD615, 2 d; at 50 µM; stronger effect = higher value.

As to `CCOC(=O)N1CCC(N2Cc3cccc(C(=O)NCc4ccccn4)c3C2=O)CC1`, the growth inhibition in test [1] is -4.83%; in test [2], 8.18%. For the same compound, the viability increase in test [3] is -5.24%. Moreover, the viability (usually a read-out of living cells in per cent, often relative to untreated cells) is 99.8% in test [4] and 102% in test [5]. Further, the inhibition (usually the relative decrease from the control value, in per cent) in test [6] was 2.19%. The RAM network inhibition in test [7] was -1.14%.
Turning to `O=C(Nc1nc2ccccc2n1CCOc1ccc(Cl)cc1)c1ccco1`, the growth inhibition in test [1] is 0.61%; in test [2], -2.21%. For the same compound, in test [3], the viability increase was -3.5%. Besides, the viability in test [4] was 11.8% (active); in test [5] it was 16.8% (active). Further, the inhibition in test [6] is 0.745%. Moreover, in test [7], the RAM network inhibition was 4.7%.
Regarding `O=C(Nc1c(C(=O)N2CCCCC2)cnn1-c1ccccc1)c1ccco1`, the growth inhibition in test [1] is -2.23%; in test [2], -5.33%. The viability increase in test [3] was -0.92%. Further, the figures for the viability in test [4] and in test [5] were 95.2% and 95.5%, respectively. The inhibition in test [6] is 1.14%. The RAM network inhibition in test [7] is 0.25%.
For the compound `Cc1nc(SC(C)C)[nH]c(=O)c1Cc1ccccc1`, the figures for the growth inhibition in test [1] and in test [2] were -14.9% and -4.47%, respectively. Moreover, the viability increase in test [3] was -0.89%. Also, the viability in test [4] was 98.4%; in test [5], 91.8%. For the same compound, in test [6], the inhibition was 1.1%. Moreover, the RAM network inhibition in test [7] is 3.52%.
On to `COc1ccccc1NC(=O)CSc1nc2sc(C)c(C)c2c(=O)n1Cc1ccco1`, for which the growth inhibition in test [1] was 9.68%; in test [2], 9.95%. Further, the viability increase in test [3] was -3.07%. Further, the results for the viability in test [4] and in test [5] were 91% and 92%, respectively. Also, the inhibition in test [6] is 2.17%. Further, the RAM network inhibition in test [7] is 3.57%.
In the case of `COc1cccc(C2CC(c3ccc(C(C)C)cc3)n3nc(N)nc3N2)c1` (configuration not stated), the growth inhibition in test [1] was -2.39%; in test [2] it was 3.09%. The viability increase in test [3] is 0.91%. For the same compound, the viability is 97.1% in test [4] and 95.7% in test [5]. Also, the inhibition in test [6] is 1.5%. The RAM network inhibition in test [7] was 3.94%.
On to `CSc1cc(/C=N/O)c(SC)s1`, for which the growth inhibition in test [1] is -6.62%; in test [2], 1.13%. Also, the viability increase in test [3] was -3.3%. Also, the values for the viability in test [4] and in test [5] were 97.3% and 95.9%, respectively. Besides, in test [6], the inhibition is 0.395%. Also, the RAM network inhibition in test [7] was -1.95%.
Turning to `CC(C)Cn1c(CNC(=O)c2ccccc2)nc2ccccc21`, the growth inhibition in test [1] is -4.34%; in test [2], -13.4%. In test [3], the viability increase was -2.23%. The viability in test [4] was 99.6%; in test [5] it was 93.1%. In test [6], the inhibition is 0.785%. Further, the RAM network inhibition in test [7] was -0.78%.
`CCCCN(C)C(=O)c1c[nH]c2ccc(S(=O)(=O)N3CCOCC3)cc2c1=O`: the figures for the growth inhibition in test [1] and in test [2] were -5.67% and -15.5%, respectively. Besides, the viability increase in test [3] is 0.64%. In addition, the viability in test [4] is 109%; in test [5], 98.8%. Moreover, the inhibition in test [6] is 2.05%. Further, the RAM network inhibition in test [7] is 5.01%.
For `CC1CCN(c2ncnc3c2cnn3-c2ccccc2)CC1`, the growth inhibition in test [1] was 7.81%; in test [2], 10.9%. In addition, the viability increase in test [3] was 4.17%. Further, the viability is 77.8% in test [4] and 87.3% in test [5]. Moreover, in test [6], the inhibition was 0.495%. The RAM network inhibition in test [7] was -1.46%.
As for `O=C(C1CCC(=O)N1Cc1cccnc1)N1CCN(c2ccc(F)cc2)CC1` (configuration not stated), the growth inhibition in test [1] is -0.085%; in test [2], -9.05%. Besides, in test [3], the viability increase was -2.73%. Besides, the values for the viability in test [4] and in test [5] were 90.1% and 88.4%, respectively. Also, in test [6], the inhibition was 0.585%. Moreover, the RAM network inhibition in test [7] was 5.89%.
`CCn1c(=O)c2cc(C(=O)N3CCOCC3)sc2c2ccccc21`: the growth inhibition in test [1] was -8.55%; in test [2] it was -14.5%. For the same compound, in test [3], the viability increase was -3.34%. Further, the viability in test [4] was 102%; in test [5] it was 87.3%. Further, the inhibition in test [6] was 0.84%. Also, the RAM network inhibition in test [7] was 2.72%.
On to `COc1cccc(-c2cc(N)nn2C(=O)Nc2ccc(Cl)cc2)c1`, for which the growth inhibition was -15.4% in test [1] and -29.3% in test [2]. For the same compound, the viability increase in test [3] was -2.28%. For the same compound, the viability in test [4] is 105%; in test [5] it was 90.7%. In test [6], the inhibition was -0.025%. The RAM network inhibition in test [7] was 0.22%.
In the case of `Cc1noc(C(=O)Nc2sc3c(c2C#N)CCC3)c1Cl`, the growth inhibition was -6.86% in test [1] and 2.54% in test [2]. Besides, the viability increase in test [3] is -1.69%. The viability is 65.8% in test [4] and 55.6% in test [5]. The inhibition in test [6] is 1.84%. In test [7], the RAM network inhibition is 2.59%.
With `Cc1cc(C)nc(SCCCn2c(=O)[nH]c3ccccc32)n1`, the results for the growth inhibition in test [1] and in test [2] were -6.43% and -7.19%, respectively. In addition, the viability increase in test [3] was 1.32%. Besides, the viability in test [4] was 99.9%; in test [5], 90.5%. Also, in test [6], the inhibition is 1.02%. Further, in test [7], the RAM network inhibition was 10.9%.
In the case of `CN(C)c1ccc(C2C3C(=O)NC(=O)C3ON2c2ccc(Cl)cc2)cc1` (configuration not stated), the results for the growth inhibition in test [1] and in test [2] were -0.19% and 2.37%, respectively. For the same compound, the viability increase in test [3] was -0.83%. Besides, the viability in test [4] was 102%; in test [5], 98.6%. The inhibition in test [6] was 0.735%. Also, the RAM network inhibition in test [7] was 4.07%.
